Measured values from ChEMBL document CHEMBL3272035, “(Vinylaryloxy)acetic acids. A new class of diuretic agents. 1. (Diacylvinylaryloxy)acetic acids” (J Med Chem, 1976).

Tests used:
Canis familiaris [1] = assay: Diuretic activity in mongrel dog anesthetized with sodium pentobarbital assessed as urine Na+ level at 10 mg/kg, iv measured after 15 to 45 mins post dose (reference value: 4 to 82 uequiv/min); format: functional, Canis lupus familiaris
Canis familiaris [2] = assay: Diuretic activity in mongrel dog anesthetized with sodium pentobarbital assessed as urine K+ level at 10 mg/kg, iv measured after 15 to 45 mins post dose (reference value: 5 to 104 uequiv/min); format: functional, Canis lupus familiaris
Canis familiaris [3] = assay: Diuretic activity in mongrel dog anesthetized with sodium pentobarbital assessed as urine volume at 10 mg/kg, iv measured after 15 to 45 mins post dose (reference value: 1 to 4 ml/min); format: functional, Canis lupus familiaris
Canis familiaris [4] = assay: Diuretic activity in mongrel dog anesthetized with sodium pentobarbital assessed as urine Na+ level at 1 mg/kg, iv measured after 15 to 45 mins post dose (reference value: 4 to 82 uequiv/min); format: functional, Canis lupus familiaris
Canis familiaris [5] = assay: Diuretic activity in mongrel dog anesthetized with sodium pentobarbital assessed as urine K+ level at 1 mg/kg, iv measured after 15 to 45 mins post dose (reference value: 5 to 104 uequiv/min); format: functional, Canis lupus familiaris
Canis familiaris [6] = assay: Diuretic activity in mongrel dog anesthetized with sodium pentobarbital assessed as urine volume at 1 mg/kg, iv measured after 15 to 45 mins post dose (reference value: 1 to 4 ml/min); format: functional, Canis lupus familiaris
Canis familiaris [7] = assay: Diuretic activity in mongrel dog anesthetized with sodium pentobarbital assessed as urine Cl- level at 1 mg/kg, iv measured after 15 to 45 mins post dose (reference value: 2 to 64 uequiv/min); format: functional, Canis lupus familiaris
Canis familiaris [8] = assay: Diuretic activity in mongrel dog anesthetized with sodium pentobarbital assessed as urine volume at 25 mg/kg, iv measured after 15 to 45 mins post dose (reference value: 1 to 4 ml/min); format: functional, Canis lupus familiaris
Canis familiaris [9] = assay: Diuretic activity in mongrel dog anesthetized with sodium pentobarbital assessed as urine Na+ level at 25 mg/kg, iv measured after 15 to 45 mins post dose (reference value: 4 to 82 uequiv/min); format: functional, Canis lupus familiaris
Canis familiaris [10] = assay: Diuretic activity in mongrel dog anesthetized with sodium pentobarbital assessed as urine K+ level at 25 mg/kg, iv measured after 15 to 45 mins post dose (reference value: 5 to 104 uequiv/min); format: functional, Canis lupus familiaris
Canis familiaris [11] = assay: Diuretic activity in mongrel dog anesthetized with sodium pentobarbital assessed as urine Cl- level at 10 mg/kg, iv measured after 15 to 45 mins post dose (reference value: 2 to 64 uequiv/min); format: functional, Canis lupus familiaris
Canis familiaris [12] = assay: Diuretic activity in mongrel dog anesthetized with sodium pentobarbital assessed as urine Na+ level at 0.1 mg/kg, iv measured after 15 to 45 mins post dose (reference value: 4 to 82 uequiv/min); format: functional, Canis lupus familiaris
Canis familiaris [13] = assay: Diuretic activity in mongrel dog anesthetized with sodium pentobarbital assessed as urine K+ level at 0.1 mg/kg, iv measured after 15 to 45 mins post dose (reference value: 5 to 104 uequiv/min); format: functional, Canis lupus familiaris
Canis familiaris [14] = assay: Diuretic activity in mongrel dog anesthetized with sodium pentobarbital assessed as urine Cl- level at 0.1 mg/kg, iv measured after 15 to 45 mins post dose (reference value: 2 to 64 uequiv/min); format: functional, Canis lupus familiaris
Canis familiaris [15] = assay: Diuretic activity in mongrel dog anesthetized with sodium pentobarbital assessed as urine volume at 0.1 mg/kg, iv measured after 15 to 45 mins post dose (reference value: 1 to 4 ml/min); format: functional, Canis lupus familiaris
Canis familiaris [16] = assay: Diuretic activity in mongrel dog […] assessed as urine volume per 6 hrs at 1.27 mg/kg, po as gelatin capsules relative to control; format: functional, Canis lupus familiaris
Procedure, shortened: (§1)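 Conscious trained female mongrel dogs (8–10 kg), fasted overnight after 100 ml water the day before. On test day 250 ml water orally, then 500 ml 1 h later. Bladder emptied 1 h afterwards and compound or placebo given in gelatin capsules. Voided urine from metabolism cages pooled with catheter urine at 6 h; volume and Na+, K+, Cl− measured; geometric means.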

Canis familiaris [17] = assay: Diuretic activity in mongrel dog assessed as urine K+ level per 6 hrs at 1.27 mg/kg, po as gelatin capsules relative to control
Canis familiaris [18] = assay: Diuretic activity in mongrel dog assessed as urine Na+ level per 6 hrs at 1.27 mg/kg, po as gelatin capsules relative to control
Canis familiaris [19] = assay: Diuretic activity in mongrel dog assessed as urine Cl- level per 6 hrs at 1.27 mg/kg, po as gelatin capsules relative to control
Canis familiaris [20] = assay: Diuretic activity in mongrel trained conscious dog assessed as urine volume per 6 hrs at 0.4 mg/kg, po as gelatin capsules relative to control
Canis familiaris [21] = assay: Diuretic activity in mongrel trained conscious dog assessed as urine K+ level per 6 hrs at 0.4 mg/kg, po as gelatin capsules relative to control
Canis familiaris [22] = assay: Diuretic activity in mongrel trained conscious dog assessed as urine Na+ level per 6 hrs at 0.4 mg/kg, po as gelatin capsules relative to control
Canis familiaris [23] = assay: Diuretic activity in mongrel trained conscious dog assessed as urine Cl- level per 6 hrs at 0.4 mg/kg, po as gelatin capsules relative to control
Canis familiaris [24] = assay: Diuretic activity in mongrel dog assessed as urine volume per 6 hrs at 1 mg/kg, po as gelatin capsules relative to control
Canis familiaris [25] = assay: Diuretic activity in mongrel dog assessed as urine K+ level per 6 hrs at 1 mg/kg, po as gelatin capsules relative to control
Canis familiaris [26] = assay: Diuretic activity in mongrel trained conscious dog assessed as urine Na+ level per 6 hrs at 1 mg/kg, po as gelatin capsules relative to control
Canis familiaris [27] = assay: Diuretic activity in mongrel dog […] assessed as urine Na+ level per 6 hrs at 3 mg/kg, po as gelatin capsules relative to control; format: functional, Canis lupus familiaris; procedure, shortened: as §1
Canis familiaris [28] = assay: Diuretic activity in mongrel dog […] assessed as urine K+ level per 6 hrs at 3 mg/kg, po as gelatin capsules relative to control; format: functional, Canis lupus familiaris; procedure, shortened: as §1
Canis familiaris [29] = assay: Diuretic activity in mongrel dog […] assessed as urine Cl- level per 6 hrs at 3 mg/kg, po as gelatin capsules relative to control; format: functional, Canis lupus familiaris; procedure, shortened: as §1
Canis familiaris [30] = assay: Diuretic activity in mongrel dog […] assessed as urine volume per 6 hrs at 3 mg/kg, po as gelatin capsules relative to control; format: functional, Canis lupus familiaris; procedure, shortened: as §1
[31] = Half life of the compound in DMF-phosphate buffer at pH 7.4 at 25 degC assessed as SH binding in presence of mercaptoacetic acid; format: physicochemical; details: DMF-phosphate buffer with mercaptoacetic acid
Procedure, shortened: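 Minutes for half of a standard amount of compound to react with excess mercaptoacetic acid in DMF-phosphate buffer, pH 7.4, 25°.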

Canis familiaris [32] = assay: Diuretic activity in mongrel dog assessed as urine Cl- level per 6 hrs at 1 mg/kg, po as gelatin capsules relative to control

Row | SMILES | Activity (Canis familiaris [1]) [uEq/min] | Activity (Canis familiaris [2]) [uEq/min] | Activity (Canis familiaris [3]) [mL/min] | Activity (Canis familiaris [4]) [uEq/min] | Activity (Canis familiaris [5]) [uEq/min] | Activity (Canis familiaris [6]) [mL/min] | Activity (Canis familiaris [7]) [uEq/min] | other results
1 | CC(=O)C(=Cc1ccc(OCC(=O)O)cc1)C(C)=O | 336 | 106 | 4 |  |  |  |  | 
2 | CC(=O)C(=Cc1ccc(OCC(=O)O)cc1Cl)C(C)=O |  |  |  | 1318 | 232 | 11 |  | 
3 | CC(=O)C(=Cc1ccc(OC(C)C(=O)O)c(Cl)c1Cl)C(C)=O (stereo unspecified) |  |  |  | 847 | 71 | 8 |  | 
4 | CCC(=O)/C(=C/c1ccc(OCC(=O)O)c(Cl)c1Cl)C(C)=O |  |  |  | 2025 | 13 | 16 | 1936 | 
5 | CCC(=O)C(=Cc1ccc(OCC(=O)O)c(Cl)c1Cl)C(=O)CC |  |  |  | 676 | 68 | 7 |  | 
6 | CC(=O)C(=Cc1ccc(OCC(=O)O)c(C)c1C)C(C)=O |  |  |  |  | 58 |  |  | 
7 | CC(=O)C(=Cc1ccc(OCC(=O)O)c2ccccc12)C(C)=O |  |  |  | 393 | 104 | 4 |  | 
8 | CC(=O)C(=Cc1cc(OCC(=O)O)ccc1Cl)C(C)=O |  |  |  |  |  |  |  | Activity (Canis familiaris [8]): 1 mL/min
9 | CC(=O)C(=Cc1cc(Cl)ccc1OCC(=O)O)C(C)=O | 94 | 20 | 2 |  |  |  |  | 
10 | CC(=O)C(=Cc1cc(Cl)cc(Cl)c1OCC(=O)O)C(C)=O |  |  |  |  |  |  |  | Activity (Canis familiaris [9]): 244 uEq/min; Activity (Canis familiaris [10]): 50 uEq/min; Activity (Canis familiaris [8]): 3 mL/min
11 | CC(=O)/C(=C\c1ccc(OCC(=O)O)c(Cl)c1Cl)C(=O)c1ccccc1 | 583 | 105 | 6 |  |  |  |  | 
12 | O=C(O)COc1ccc(C=C2C(=O)c3ccccc3C2=O)c(Cl)c1Cl | 118 | 44 | 2 |  |  |  |  | Activity (Canis familiaris [11]): 29 uEq/min
13 | O=C(O)COc1ccc(C=C2C(=O)C=CC2=O)c(Cl)c1Cl | 213 | 94 | 4 |  |  |  |  | 
14 | CSC(c1ccc(OCC(=O)O)c(Cl)c1Cl)C(C(C)=O)C(C)=O (stereo unspecified) |  |  |  | 571 | 78 | 6 | 565 | 
15 | CC(=O)C(C(C)=O)C(SCCO)c1ccc(OCC(=O)O)c(Cl)c1Cl (stereo unspecified) |  |  |  | 405 | 80 | 5 | 447 | 
16 | CC(=O)C(C(C)=O)C(SCC(=O)O)c1ccc(OCC(=O)O)c(Cl)c1Cl (stereo unspecified) |  |  |  | 1569 | 178 | 4 | 1628 | Activity (Canis familiaris [12]): 1424 uEq/min; Activity (Canis familiaris [13]): 173 uEq/min; Activity (Canis familiaris [14]): 1991 uEq/min; Activity (Canis familiaris [15]): 13 mL/min; Activity (Canis familiaris [16]): 750 mL; Activity (Canis familiaris [17]): 6 milliequivalent; Activity (Canis familiaris [18]): 27 milliequivalent; Activity (Canis familiaris [19]): 34 milliequivalent; Activity (Canis familiaris [20]): 575 mL; Activity (Canis familiaris [21]): 3 milliequivalent; Activity (Canis familiaris [22]): 7 milliequivalent; Activity (Canis familiaris [23]): 8 milliequivalent
17 | CC(=O)C(C(C)=O)C(Sc1ccccc1C(=O)O)c1ccc(OCC(=O)O)c(Cl)c1Cl (stereo unspecified) |  |  |  | 802 | 124 | 7 | 913 | 
18 | CC(=O)C(Cc1ccc(OCC(=O)O)c(Cl)c1Cl)C(C)=O | 198 | 35 | 3 |  |  |  |  | Activity (Canis familiaris [11]): 241 uEq/min
19 | CC(=O)C(=Cc1ccc(OCC(=O)O)c(Cl)c1Cl)C(C)=O |  |  |  |  | 104 | 19 |  | Activity (Canis familiaris [12]): 984 uEq/min; Activity (Canis familiaris [13]): 87 uEq/min; Activity (Canis familiaris [15]): 9 mL/min; Activity (Canis familiaris [24]): 492 mL; Activity (Canis familiaris [25]): 7 milliequivalent; Activity (Canis familiaris [20]): 762 mL; Activity (Canis familiaris [26]): 30 milliequivalent; Activity (Canis familiaris [21]): 6 milliequivalent
20 | C=C(CC)C(=O)c1ccc(OCC(=O)O)c(Cl)c1Cl [ETHACRYNIC ACID] | 2989 | 194 | 22 | 188 | 52 | 6 | 244 | Activity (Canis familiaris [11]): 3324 uEq/min; Activity (Canis familiaris [27]): 37 milliequivalent; Activity (Canis familiaris [28]): 7 milliequivalent; Activity (Canis familiaris [29]): 42 milliequivalent; Activity (Canis familiaris [30]): 571 mL; half-life [31]: < 1 min; Activity (Canis familiaris [24]): 560 mL; Activity (Canis familiaris [25]): 5 milliequivalent; Activity (Canis familiaris [32]): 26 milliequivalent; Activity (Canis familiaris [26]): 21 milliequivalent
